# Test results reported in ChEMBL document CHEMBL4350998, “Design, synthesis, and structure-activity relationship studies of l-amino alcohol derivatives as broad-spectrum antifungal agents” (Eur J Med Chem, 2019).
# Legend:
# Candida albicans [1] = test: Antifungal activity against Candida albicans CPCC 400523 assessed as inhibition of visible microbial growth by NCCLS protocol based method; assay type: functional
# Candida albicans [2] = test: Antifungal activity against Candida albicans ATCC SC5314 assessed as inhibition of visible microbial growth by NCCLS protocol based method; assay type: functional
# In short: (§1)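 Compounds dissolved in DMSO and serially diluted into growth medium. MIC was read as the lowest concentration that inhibited visible fungal growth.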
# Cryptococcus neoformans = test: Antifungal activity against Cryptococcus neoformans CGMCC 2.3161 assessed as inhibition of visible microbial growth by NCCLS protocol based method; assay type: functional; in short: as §1
# Candida tropicalis = test: Antifungal activity against Candida tropicalis CGMCC 2.3739 assessed as inhibition of visible microbial growth by NCCLS protocol based method; assay type: functional; in short: as §1
# Aspergillus fumigatus = test: Antifungal activity against Aspergillus fumigatus CGMCC 3.7795 assessed as inhibition of visible microbial growth by NCCLS protocol based method; assay type: functional; in short: as §1
# Candida albicans [3] = test: Antifungal activity against Candida albicans SC5314; assay type: functional
# Candida albicans [4] = test: Antifungal activity against fluconazole-resistant Candida albicans Strain 17# assessed as inhibition of visible microbial growth by NCCLS protocol based method; assay type: functional
# In short: (§2)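 Broth dilution MIC against clinical fluconazole-resistant C. albicans isolates from AIDS patients. Compounds dissolved in DMSO and serially diluted into growth medium. MIC was taken as the lowest concentration that inhibits visible fungal growth. Fluconazole and itraconazole served as positive controls.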
# Candida albicans [5] = test: Antifungal activity against fluconazole-resistant Candida albicans Strain CaR assessed as inhibition of visible microbial growth by NCCLS protocol based method; assay type: functional; in short: as §2
# [6] = molecular target: T1, Lanosterol 14-alpha demethylase (Candida albicans (strain SC5314 / ATCC MYA-2876) (Yeast), UniProt P10613); test: Inhibition of CYP51 in Candida albicans ATCC SC5314 assessed as ergosterol level at 0.13 ug/ml incubated for 16 hrs by GC/MS analysis (reference value: 100%); parameters: scale not given: the % may be the effect or the level left; settings: candida albicans sc5314, 16 h
# T1 sequence (P10613 whole entry): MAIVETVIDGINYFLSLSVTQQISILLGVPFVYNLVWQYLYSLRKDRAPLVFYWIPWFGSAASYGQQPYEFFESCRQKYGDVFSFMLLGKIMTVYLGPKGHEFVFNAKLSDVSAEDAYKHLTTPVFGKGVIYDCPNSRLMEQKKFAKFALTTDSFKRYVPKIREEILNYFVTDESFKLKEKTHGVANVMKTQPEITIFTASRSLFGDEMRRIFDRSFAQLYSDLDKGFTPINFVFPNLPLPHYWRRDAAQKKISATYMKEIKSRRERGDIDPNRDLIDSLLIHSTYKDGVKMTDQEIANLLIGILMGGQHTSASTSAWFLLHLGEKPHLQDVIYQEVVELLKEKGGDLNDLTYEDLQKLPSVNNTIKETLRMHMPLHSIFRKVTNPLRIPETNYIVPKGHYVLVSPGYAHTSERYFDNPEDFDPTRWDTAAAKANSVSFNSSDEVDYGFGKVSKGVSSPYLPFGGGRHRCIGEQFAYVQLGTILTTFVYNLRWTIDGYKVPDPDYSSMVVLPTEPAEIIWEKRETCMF
# [7] = molecular target: T1, Lanosterol 14-alpha demethylase; test: Inhibition of CYP51 in Candida albicans ATCC SC5314 assessed as ergosterol level at 0.5 ug/ml incubated for 16 hrs by GC/MS analysis (reference value: 100%); parameters: scale not given: the % may be the effect or the level left; settings: candida albicans sc5314, 16 h
# [8] = molecular target: T1, Lanosterol 14-alpha demethylase; test: Inhibition of CYP51 in Candida albicans ATCC SC5314 assessed as ergosterol level at 2 ug/ml incubated for 16 hrs by GC/MS analysis (reference value: 100%); parameters: scale not given: the % may be the effect or the level left; settings: candida albicans sc5314, 16 h
# [9] = molecular target: T1, Lanosterol 14-alpha demethylase; test: Inhibition of CYP51 in Candida albicans ATCC SC5314 assessed as ergosterol level at 8 ug/ml incubated for 16 hrs by GC/MS analysis (reference value: 100%); parameters: scale not given: the % may be the effect or the level left; settings: candida albicans sc5314, 16 h
# [10] = molecular target: T1, Lanosterol 14-alpha demethylase; test: Inhibition of CYP51 in Candida albicans ATCC SC5314 assessed as obtusifoliol level at 0.13 ug/ml incubated for 16 hrs by GC/MS analysis (reference value: 0%); parameters: scale not given: the % may be the effect or the level left; settings: candida albicans sc5314, 16 h
# [11] = molecular target: T1, Lanosterol 14-alpha demethylase; test: Inhibition of CYP51 in Candida albicans ATCC SC5314 assessed as obtusifoliol level at 0.5 ug/ml incubated for 16 hrs by GC/MS analysis (reference value: 0%); parameters: scale not given: the % may be the effect or the level left; settings: candida albicans sc5314, 16 h
# [12] = molecular target: T1, Lanosterol 14-alpha demethylase; test: Inhibition of CYP51 in Candida albicans ATCC SC5314 assessed as obtusifoliol level at 2 ug/ml incubated for 16 hrs by GC/MS analysis (reference value: 0%); parameters: scale not given: the % may be the effect or the level left; settings: candida albicans sc5314, 16 h
# [13] = molecular target: T1, Lanosterol 14-alpha demethylase; test: Inhibition of CYP51 in Candida albicans ATCC SC5314 assessed as obtusifoliol level at 8 ug/ml incubated for 16 hrs by GC/MS analysis (reference value: 0%); parameters: scale not given: the % may be the effect or the level left; settings: candida albicans sc5314, 16 h
# [14] = molecular target: T1, Lanosterol 14-alpha demethylase; test: Inhibition of CYP51 in Candida albicans ATCC SC5314 assessed as lanosterol level at 0.13 ug/ml incubated for 16 hrs by GC/MS analysis (reference value: 0%); parameters: scale not given: the % may be the effect or the level left; settings: candida albicans sc5314, 16 h
# [15] = molecular target: T1, Lanosterol 14-alpha demethylase; test: Inhibition of CYP51 in Candida albicans ATCC SC5314 assessed as lanosterol level at 0.5 ug/ml incubated for 16 hrs by GC/MS analysis (reference value: 0%); parameters: scale not given: the % may be the effect or the level left; settings: candida albicans sc5314, 16 h
# [16] = molecular target: T1, Lanosterol 14-alpha demethylase; test: Inhibition of CYP51 in Candida albicans ATCC SC5314 assessed as lanosterol level at 2 ug/ml incubated for 16 hrs by GC/MS analysis (reference value: 0%); parameters: scale not given: the % may be the effect or the level left; settings: candida albicans sc5314, 16 h
# [17] = molecular target: T1, Lanosterol 14-alpha demethylase; test: Inhibition of CYP51 in Candida albicans ATCC SC5314 assessed as lanosterol level at 8 ug/ml incubated for 16 hrs by GC/MS analysis (reference value: 0%); parameters: scale not given: the % may be the effect or the level left; settings: candida albicans sc5314, 16 h
# [18] = molecular target: T1, Lanosterol 14-alpha demethylase; test: Inhibition of CYP51 in Candida albicans ATCC SC5314 assessed as eburicol level at 0.13 ug/ml incubated for 16 hrs by GC/MS analysis (reference value: 0%); parameters: scale not given: the % may be the effect or the level left; settings: candida albicans sc5314, 16 h
# [19] = molecular target: T1, Lanosterol 14-alpha demethylase; test: Inhibition of CYP51 in Candida albicans ATCC SC5314 assessed as eburicol level at 0.5 ug/ml incubated for 16 hrs by GC/MS analysis (reference value: 0%); parameters: scale not given: the % may be the effect or the level left; settings: candida albicans sc5314, 16 h
# [20] = molecular target: T1, Lanosterol 14-alpha demethylase; test: Inhibition of CYP51 in Candida albicans ATCC SC5314 assessed as eburicol level at 2 ug/ml incubated for 16 hrs by GC/MS analysis (reference value: 0%); parameters: scale not given: the % may be the effect or the level left; settings: candida albicans sc5314, 16 h
# [21] = molecular target: T1, Lanosterol 14-alpha demethylase; test: Inhibition of CYP51 in Candida albicans ATCC SC5314 assessed as eburicol level at 8 ug/ml incubated for 16 hrs by GC/MS analysis (reference value: 0%); parameters: scale not given: the % may be the effect or the level left; settings: candida albicans sc5314, 16 h
# [22] = Cytotoxicity in human A549 cells assessed as reduction in cell viability at 0.08 uM/L incubated for 24 hrs by MTT assay relative to control; assay type: cell-based; settings: read-out: INH
# In short: (§3)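 A549 cells were seeded at 3000 cells/well and preincubated for 16 h at 37 °C, 5% CO2. Medium was then replaced with fresh medium holding compound (DMSO stock diluted to final 0.08, 0.4, 2.0, 10 or 50 μM/L). Exposure lasted 24 h at 37 °C, 5% CO2, followed by MTT for 4 h and absorbance at 490 nm. Results are given as % inhibition.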
# [23] = Cytotoxicity in human A549 cells assessed as reduction in cell viability at 0.40 uM/L incubated for 24 hrs by MTT assay relative to control; assay type: cell-based; settings: read-out: INH; in short: as §3
# [24] = Cytotoxicity in human A549 cells assessed as reduction in cell viability at 2 uM/L incubated for 24 hrs by MTT assay relative to control; assay type: cell-based; settings: read-out: INH; in short: as §3
# [25] = Cytotoxicity in human A549 cells assessed as reduction in cell viability at 10 uM/L incubated for 24 hrs by MTT assay relative to control; assay type: cell-based; settings: read-out: INH; in short: as §3
# [26] = Cytotoxicity in human A549 cells assessed as reduction in cell viability at 50 uM/L incubated for 24 hrs by MTT assay relative to control; assay type: cell-based; settings: read-out: INH; in short: as §3
# [27] = Stability in human plasma assessed as parent compound remaining at 100 uM after 60 mins LC/MS/MS analysis relative to control; assay type: ADME, cell-free; settings: read-out: Stability
# In short: (§4)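 Thawed human plasma was cleared at 4000 rpm and spiked from a 100 μM dosing solution to a final 2 μM, in duplicate, at 37 °C. Propantheline served as positive control. Sampling at 0, 10, 30, 60 and 120 min into ACN/MeOH stop solution with tolbutamide and labetalol internal standards. After centrifugation, supernatant was diluted with water and run by LC/MS/MS. % remaining was taken from the analyte/IS peak-area ratio, with no standard curve.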
# [28] = Stability in human plasma assessed as parent compound remaining at 100 uM after 120 mins LC/MS/MS analysis relative to control; assay type: ADME, cell-free; settings: read-out: Stability; in short: as §4
# [29] = molecular target: T1, Lanosterol 14-alpha demethylase; test: Inhibition of CYP51 in Candida albicans ATCC SC5314 assessed as change in sterol components incubated for 16 hrs by GC/MS analysis; settings: candida albicans sc5314, 16 h
compound,measurement,setting,value
CC(C)OC(=O)C(Cn1ccnc1)NC(=O)c1ccc(-c2ccccc2)cc1 (stereo not given),MIC,Candida albicans [1],0.25 µg/mL
same,MIC,Candida albicans [2],< 0.03 µg/mL
same,MIC,Cryptococcus neoformans,2 µg/mL
same,MIC,Candida tropicalis,< 0.06 µg/mL
same,MIC,Aspergillus fumigatus,> 64 µg/mL
same,MIC,Candida albicans [3],0.03 µg/mL
CC[C@H](C)[C@@H](Cn1ccnc1)NC(=O)c1ccc(-c2ccccc2F)cc1F,MIC,Candida albicans [1],0.06 µg/mL
same,MIC,Candida albicans [2],< 0.03 µg/mL
same,MIC,Cryptococcus neoformans,1 µg/mL
same,MIC,Candida tropicalis,< 0.03 µg/mL
same,MIC,Aspergillus fumigatus,2 µg/mL
same,MIC,Candida albicans [4],2 µg/mL
same,MIC,Candida albicans [5],8 µg/mL
same,Activity,[6],98%
same,Activity,[7],36%
same,Activity,[8],6.5%
same,Activity,[9],0%
same,Activity,[10],0%
same,Activity,[11],12.2%
same,Activity,[12],23.8%
same,Activity,[13],31.3%
same,Activity,[14],2%
same,Activity,[15],21%
same,Activity,[16],20%
same,Activity,[17],23.8%
same,Activity,[18],0%
same,Activity,[19],30.8%
same,Activity,[20],49.7%
same,Activity,[21],44.9%
same,"cytotoxicity at 24 h, 0.08 µM",[22],5.4%
same,"cytotoxicity at 24 h, 0.4 µM",[23],6.6%
same,"cytotoxicity at 24 h, 2 µM",[24],7.3%
same,"cytotoxicity at 24 h, 10 µM",[25],8.3%
same,"cytotoxicity at 24 h, 50 µM",[26],13.9%
same,"remaining at 1 h, 100 µM",[27],114%
same,"remaining at 2 h, 100 µM",[28],92.6%
OC(Cn1cncn1)(Cn1cncn1)c1ccc(F)cc1F [FLUCONAZOLE],MIC,Candida albicans [1],1 µg/mL
same,MIC,Candida albicans [2],0.5 µg/mL
same,MIC,Cryptococcus neoformans,4 µg/mL
same,MIC,Candida tropicalis,1 µg/mL
same,MIC,Aspergillus fumigatus,> 64 µg/mL
same,MIC,Candida albicans [4],> 64 µg/mL
same,MIC,Candida albicans [5],> 64 µg/mL
same,Activity,[6],97.7%
same,Activity,[7],90.1%
same,Activity,[8],17.2%
same,Activity,[9],0%
same,Activity,[10],0%
same,Activity,[11],0%
same,Activity,[12],17.7%
same,Activity,[13],37.2%
same,Activity,[14],2.3%
same,Activity,[15],9.9%
same,Activity,[16],28%
same,Activity,[17],22.9%
same,Activity,[18],0%
same,Activity,[19],0%
same,Activity,[20],37.1%
same,Activity,[21],39.9%
same,Activity,[29],Dose-dependent effect
